We go through one molecule from ChEMBL document CHEMBL5608193, “Discovery of bivalent small molecule degraders of cyclin-dependent kinase 7 (CDK7)” (Eur J Med Chem, 2024).

The target of series [1] is von Hippel-Lindau disease tumor suppressor/Cyclin-dependent kinase 4 (Homo sapiens) (UniProt P11802+P40337). The series is described as follows: PROTAC activity at CDK4/VHL in human Jurkat cells assessed as degradation of CDK7 measured at 10 to 500 nM after 6 hrs incubation by Western blotting analysis. Format: cell-based. To be noted: dose 10-500 nM.
von Hippel-Lindau disease tumor suppressor/Cyclin-dependent kinase 4 (Homo sapiens), sequence (P11802 2-303 limits assumed): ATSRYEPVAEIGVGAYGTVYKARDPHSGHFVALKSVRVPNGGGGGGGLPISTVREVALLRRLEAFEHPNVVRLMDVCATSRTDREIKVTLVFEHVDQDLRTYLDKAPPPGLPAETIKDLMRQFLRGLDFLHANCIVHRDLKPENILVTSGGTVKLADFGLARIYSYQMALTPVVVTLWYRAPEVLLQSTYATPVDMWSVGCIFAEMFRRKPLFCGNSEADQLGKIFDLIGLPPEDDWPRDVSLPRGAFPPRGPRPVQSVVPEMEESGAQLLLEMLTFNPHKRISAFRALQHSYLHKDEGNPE
von Hippel-Lindau disease tumor suppressor/Cyclin-dependent kinase 4 (Homo sapiens), sequence (P40337 whole entry partner): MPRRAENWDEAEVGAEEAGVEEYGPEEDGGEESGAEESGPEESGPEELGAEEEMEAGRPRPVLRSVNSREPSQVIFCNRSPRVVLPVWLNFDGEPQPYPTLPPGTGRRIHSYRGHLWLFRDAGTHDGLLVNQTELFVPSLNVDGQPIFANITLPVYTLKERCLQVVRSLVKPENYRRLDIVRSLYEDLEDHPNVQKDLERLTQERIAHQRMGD
For series [2], the target named is von Hippel-Lindau disease tumor suppressor/Cyclin-dependent kinase 8 (Homo sapiens) (UniProt P49336+P40337). The series is described as follows: PROTAC activity at CDK8/VHL in human Jurkat cells assessed as degradation of CDK7 measured at 10 to 500 nM after 6 hrs incubation by Western blotting analysis. The settings on record: dose 10-500 nM. The class given is cell-based.
von Hippel-Lindau disease tumor suppressor/Cyclin-dependent kinase 8 (Homo sapiens), sequence (P40337 whole entry, looked up): as the sequence (P40337 whole entry partner) above
von Hippel-Lindau disease tumor suppressor/Cyclin-dependent kinase 8 (Homo sapiens), sequence (P49336 whole entry, looked up): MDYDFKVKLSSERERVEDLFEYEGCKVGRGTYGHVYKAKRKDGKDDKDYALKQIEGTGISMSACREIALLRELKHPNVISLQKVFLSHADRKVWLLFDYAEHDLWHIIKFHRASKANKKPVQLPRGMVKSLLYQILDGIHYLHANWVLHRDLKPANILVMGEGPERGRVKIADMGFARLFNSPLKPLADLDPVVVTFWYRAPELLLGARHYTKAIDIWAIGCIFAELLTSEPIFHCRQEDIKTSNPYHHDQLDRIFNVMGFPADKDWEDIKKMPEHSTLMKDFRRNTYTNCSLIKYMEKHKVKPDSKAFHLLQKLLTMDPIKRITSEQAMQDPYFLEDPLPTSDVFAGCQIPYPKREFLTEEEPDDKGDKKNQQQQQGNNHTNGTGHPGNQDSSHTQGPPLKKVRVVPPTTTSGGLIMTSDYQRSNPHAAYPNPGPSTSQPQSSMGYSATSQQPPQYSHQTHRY

The nature of series [3]: Cmax in male CD1 mouse at 10 mg/kg, IP measured upto 24 hrs by LC-MS/MS-39 analysis. The settings on record: in vivo. Format: ADME, organism-based. The procedure, abridged:
(§1)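 Male CD1 mice, n=3, one 10 mg/kg intraperitoneal dose. Blood sampled at 0, 0.25, 0.5, 1, 2, 4, 6, 8 and 24 h. Kept on wet ice and spun to plasma (2000 g, 5 min, 4 °C) within 15 min, stored at about −70 °C. Protein precipitation with acetonitrile, then LC-MS/MS. Values are mean ± SD of three mice.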

Series [4] deals with von Hippel-Lindau disease tumor suppressor/Cyclin-dependent kinase 9 (Homo sapiens) (UniProt P50750+P40337). The series is described as follows: PROTAC activity at CDK9/VHL in human Jurkat cells assessed as degradation of CDK7 measured at 10 to 500 nM after 6 hrs incubation by Western blotting analysis. Format: cell-based. The settings on record: dose 10-500 nM.
von Hippel-Lindau disease tumor suppressor/Cyclin-dependent kinase 9 (Homo sapiens), sequence (P40337 whole entry, looked up): as the sequence (P40337 whole entry partner) above
von Hippel-Lindau disease tumor suppressor/Cyclin-dependent kinase 9 (Homo sapiens), sequence (P50750 whole entry, looked up): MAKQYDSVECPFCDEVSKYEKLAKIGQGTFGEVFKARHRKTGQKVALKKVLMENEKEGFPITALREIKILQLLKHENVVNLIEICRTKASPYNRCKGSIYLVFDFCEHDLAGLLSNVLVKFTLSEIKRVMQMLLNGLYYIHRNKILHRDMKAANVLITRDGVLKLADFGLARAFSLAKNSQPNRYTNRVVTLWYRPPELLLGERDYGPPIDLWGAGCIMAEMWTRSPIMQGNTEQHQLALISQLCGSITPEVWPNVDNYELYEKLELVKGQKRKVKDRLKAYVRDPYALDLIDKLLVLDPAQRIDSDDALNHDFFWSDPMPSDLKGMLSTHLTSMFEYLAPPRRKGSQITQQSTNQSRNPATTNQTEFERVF
Series [5] has as its system SU-DHL-5. The series is described as follows: Antiproliferative activity against human SU-DHL-5 cells assessed as cell viability measured after 72 hrs by CellTiter-Glo assay. Format: functional, cell-based. To be noted: SU-DHL-5, 72 h. The procedure, abridged:
(§2)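 Cells grown in RPMI 1640 with 10% heat-inactivated FBS and penicillin/streptomycin at 37 °C, 5% CO2, mycoplasma-negative. Seeded at 10^4/ml. Compounds dispensed digitally from 10 mM or 1 mM DMSO stocks, DMSO equalized, triplicate wells. After 72 h, CellTiter-Glo added for 10–15 min at room temperature and luminescence read.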
(Cellular ATP, detected with luciferase, serves as a proxy for viable cell number.)

A short description of series [6]: Tmax in male CD1 mouse at 3 mg/kg, IV measured upto 24 hrs by LC-MS/MS-39 analysis. The class given is ADME, organism-based. To be noted: in vivo. Summed up:
(§3)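 Three male CD1 mice given a single 3 mg/kg intravenous dose. Plasma prepared on ice by centrifugation (2000 g, 5 min, 4 °C) within 15 min, held at about −70 °C. Acetonitrile precipitation, then LC-MS/MS quantitation. Mean ± SD, n=3.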

In series [7] the target is T1, von Hippel-Lindau disease tumor suppressor/Cyclin-dependent kinase 7 (Homo sapiens) (UniProt P50613+P40337). The series is described as follows: PROTAC activity at CDK7/VHL in human A549 cells assessed as degradation of CDK7 measured at 0.1 to 5 uM measured after 6 hrs incubation by immunoblot analysis. Format: cell-based. The settings on record: dose 0.1-5 µM. Background: Immunoblotting shows a protein as a band on a membrane.
T1 sequence (P40337 whole entry, looked up): as the sequence (P40337 whole entry partner) above
T1 sequence (P50613 whole entry, looked up): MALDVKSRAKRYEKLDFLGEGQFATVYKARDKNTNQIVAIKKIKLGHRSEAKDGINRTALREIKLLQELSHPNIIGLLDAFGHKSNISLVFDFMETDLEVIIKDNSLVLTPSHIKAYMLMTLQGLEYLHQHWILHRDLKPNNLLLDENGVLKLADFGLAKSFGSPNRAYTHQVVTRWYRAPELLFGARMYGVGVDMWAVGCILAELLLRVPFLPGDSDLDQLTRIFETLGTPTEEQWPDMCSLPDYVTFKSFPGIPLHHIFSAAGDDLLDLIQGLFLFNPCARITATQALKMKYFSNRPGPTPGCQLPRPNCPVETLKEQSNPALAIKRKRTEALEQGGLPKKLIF

The nature of series [8]: Half life in male CD1 mouse at 10 mg/kg, IP measured upto 24 hrs by LC-MS/MS-39 analysis. The class given is ADME, organism-based. The settings on record: in vivo. The procedure, abridged:
as §1

The nature of series [9]: Cmax in male CD1 mouse at 3 mg/kg, IV measured upto 24 hrs by LC-MS/MS-39 analysis. The class given is ADME, organism-based. The settings on record: in vivo. Summed up: as §3
The target of series [10] is T1, von Hippel-Lindau disease tumor suppressor/Cyclin-dependent kinase 7 (Homo sapiens). The series is described as follows: PROTAC activity at CDK7/VHL in human Jurkat cells assessed as degradation of CDK7 in presence of 0.5 uM MG132 at 0.1 uM measured after 6 hrs incubation by immunoblot analysis. Format: cell-based. The procedure, abridged:
(§4)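 Jurkat cells pretreated 2 h with MG132, MLN-4924, YKL-5–167 or a VHL ligand, then given degrader for 6 h. CDK7 immunoblotted: RIPA lysis, SDS-PAGE, anti-CDK7 1:1000, IRDye secondaries.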

The target is the same in series [11]. The series is described as follows: PROTAC activity at CDK7/VHL in human Jurkat cells assessed as degradation of CDK7 in presence of 10 uM (S,R,S)-AHPC-me at 0.1 uM measured after 6 hrs incubation by immunoblot analysis. Format: cell-based. The procedure, abridged: as §4
The target is the same in series [12]. The series is described as follows: PROTAC activity at CDK7/VHL in human Jurkat cells assessed as degradation of Cyclin H measured at 0.1 to 5 uM after 6 hrs incubation by Western blotting analysis. Format: cell-based. To be noted: dose 0.1-5 µM. Summed up:
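Jurkat and OVCAR3 cells treated 6 h across a concentration series. Blots probed for CDK7, MAT1 (1:1000) and Cyclin H (1:1000) overnight at 4 °C, with β-actin control and IRDye secondaries.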

Series [13] relates to MOLT-4. Description: Antiproliferative activity against human MOLT-4 cells assessed as cell viability measured after 72 hrs by CellTiter-Glo assay. The settings on record: MOLT-4, 72 h. The class given is functional, cell-based. Summed up: as §2
Series [14] relates to OVCAR-3. The series is described as follows: Antiproliferative activity against human OVCAR-3 cells assessed as cell viability measured after 72 hrs by CellTiter-Glo assay. The class given is functional, cell-based. The settings on record: OVCAR-3, 72 h. The procedure, abridged: as §2
Series [15] has as its target T1, von Hippel-Lindau disease tumor suppressor/Cyclin-dependent kinase 7 (Homo sapiens). Description: PROTAC activity at CDK7/VHL in human Jurkat cells assessed as degradation of CDK7 measured after 6 hrs incubation by immunoblot analysis. The class given is cell-based. To be noted: dose 10-5000 nM.
For series [16], the target named is von Hippel-Lindau disease tumor suppressor/LON peptidase N-terminal domain and RING finger protein 2 (Homo sapiens) (UniProt P40337+Q1L5Z9). Description: PROTAC activity at LONRF2/VHL in human Jurkat cells assessed as degradation of LONRF2 measured at 0.1 to 5 uM after 6 hrs incubation by Western blotting analysis. To be noted: dose 0.1-5 µM. Format: cell-based.
von Hippel-Lindau disease tumor suppressor/LON peptidase N-terminal domain and RING finger protein 2 (Homo sapiens), sequence (P40337 whole entry, looked up, the tested form may be a part): as the sequence (P40337 whole entry partner) above
von Hippel-Lindau disease tumor suppressor/LON peptidase N-terminal domain and RING finger protein 2 (Homo sapiens), sequence (Q1L5Z9 whole entry, looked up, the tested form may be a part): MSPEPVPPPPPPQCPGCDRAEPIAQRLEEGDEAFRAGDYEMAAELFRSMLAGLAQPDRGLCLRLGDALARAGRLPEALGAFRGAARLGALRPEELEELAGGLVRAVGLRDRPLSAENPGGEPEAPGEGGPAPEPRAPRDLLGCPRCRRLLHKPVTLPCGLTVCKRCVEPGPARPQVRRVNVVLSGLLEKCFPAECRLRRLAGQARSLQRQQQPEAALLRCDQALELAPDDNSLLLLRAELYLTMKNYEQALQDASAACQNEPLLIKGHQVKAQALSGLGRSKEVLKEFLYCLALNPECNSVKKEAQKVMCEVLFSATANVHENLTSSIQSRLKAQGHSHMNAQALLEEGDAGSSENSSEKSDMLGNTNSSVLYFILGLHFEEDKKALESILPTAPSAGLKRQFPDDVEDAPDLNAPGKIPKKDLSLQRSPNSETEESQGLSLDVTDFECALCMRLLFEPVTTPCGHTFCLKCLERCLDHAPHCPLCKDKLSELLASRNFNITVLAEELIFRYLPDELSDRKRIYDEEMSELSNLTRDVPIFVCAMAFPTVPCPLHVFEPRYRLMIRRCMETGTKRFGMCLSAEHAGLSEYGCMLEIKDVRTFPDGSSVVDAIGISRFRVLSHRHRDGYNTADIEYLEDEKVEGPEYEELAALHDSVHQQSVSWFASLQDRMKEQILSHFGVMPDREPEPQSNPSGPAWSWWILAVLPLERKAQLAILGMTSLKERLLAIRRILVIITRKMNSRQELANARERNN

Series [17] has as its target von Hippel-Lindau disease tumor suppressor/Cyclin-dependent kinase 1 (Homo sapiens) (UniProt P06493+P40337). Description: PROTAC activity at CDK1/VHL in human Jurkat cells assessed as degradation of CDK7 measured at 10 to 500 nM after 6 hrs incubation by Western blotting analysis. The settings on record: dose 10-500 nM. The class given is cell-based.
In series [18] the target is T1, von Hippel-Lindau disease tumor suppressor/Cyclin-dependent kinase 7 (Homo sapiens). Description: PROTAC activity at CDK7/VHL in human MOLT-4 cells assessed as degradation of CDK7 at 0.1 to 5 uM measured after 6 hrs incubation by immunoblot analysis. Format: cell-based. The settings on record: dose 0.1-5 µM.
Series [19] can be described thus: Observed volume of distribution at steady state in male CD1 mouse at 3 mg/kg, IV measured upto 24 hrs by LC-MS/MS-39 analysis. The class given is ADME, organism-based. To be noted: in vivo, read-out: Vdss. The procedure, abridged: as §3
Series [20] deals with T1, von Hippel-Lindau disease tumor suppressor/Cyclin-dependent kinase 7 (Homo sapiens). Description: PROTAC activity at CDK7/VHL in human SU-DHL-5 cells assessed as degradation of CDK7 at 0.1 to 5 uM measured after 6 hrs incubation by immunoblot analysis. The settings on record: dose 0.1-5 µM. The class given is cell-based.
A short description of series [21]: Observed clearance in male CD1 mouse at 3 mg/kg, IV measured upto 24 hrs by LC-MS/MS-39 analysis. To be noted: in vivo. The class given is ADME, organism-based. The procedure, abridged: as §3

Activity calls are given as the source filed them. No cut-off for these calls is given here.

von Hippel-Lindau disease tumor suppressor/Cyclin-dependent kinase 1 (Homo sapiens), sequence (P06493 whole entry, looked up): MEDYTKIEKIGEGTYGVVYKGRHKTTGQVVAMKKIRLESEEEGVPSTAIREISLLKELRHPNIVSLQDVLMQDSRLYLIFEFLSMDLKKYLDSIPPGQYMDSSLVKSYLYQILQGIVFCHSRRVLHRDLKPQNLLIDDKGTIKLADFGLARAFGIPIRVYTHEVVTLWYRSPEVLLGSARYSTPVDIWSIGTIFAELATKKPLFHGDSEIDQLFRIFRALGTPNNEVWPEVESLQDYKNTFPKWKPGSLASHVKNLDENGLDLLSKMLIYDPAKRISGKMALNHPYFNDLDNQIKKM
von Hippel-Lindau disease tumor suppressor/Cyclin-dependent kinase 1 (Homo sapiens), sequence (P40337 whole entry, looked up): as the sequence (P40337 whole entry partner) above

Usually Cmax stands for the peak of the concentration-time curve. As a reminder, the IC50 is the concentration that inhibits the measured activity by half. One may read the Tmax as the time from dosing to the highest level. As usually defined, the clearance is the volume of plasma or blood freed of the substance per unit of time. A high value points to efficient removal. Regarding `Cc1ncsc1-c1ccc([C@H](C)NC(=O)[C@@H]2C[C@@H](O)CN2C(=O)[C@@H](NC(=O)CCCC#Cc2ccc(C(=O)Nc3n[nH]c4c3CN(C(=O)N[C@H](CN(C)C)c3ccccc3)C4(C)C)cc2)C(C)(C)C)cc1`, the outcome in series [1], in [2], in series [4], in [10], in series [11] and in [16] was inactive. Besides, in [17], the result was inactive. The results for the maximum concentration (Cmax) in series [3] and in [9] were 3.39 µM and 17.1 µM, respectively. The IC50 in [5] was 52 nM; in series [13], 89 nM; in [14], 780 nM. Besides, in [6], the Tmax turned out to be 4.98 min. Besides, the Activity result in series [7], in series [18] and in series [20] was “Dose-Dependent Effect” throughout. The molecule further came in with a t1/2 in series [8] of 2.82 h. In [12], the outcome was Active. For the same molecule, the Efficacy result in series [15] is “Dose-Dependent Effect”. Besides, in series [19], the Vd came to 0.345 L/kg. Also, the clearance in [21] amounted to 8.3 mL/min/kg.
